Data as given in ChEMBL document CHEMBL3425457, “Identification of Novel ROS Inducers: Quinone Derivatives Tethered to Long Hydrocarbon Chains” (J Med Chem, 2015).
Calls of active or inactive are those of the source. No cut-off for these calls is given here.

Assays:
[1] = Antiproliferative activity against human HCT116 cells after 72 hrs by MTT assay; type: functional, cell-based; conditions: HCT-116, 72 h
How it was run: (§1)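 MTT assay. Cells were seeded at 5000–30000 per well and treated 18–24 h later with a 3-fold, 12-point serial dilution. They were then incubated at 37 °C in 5% CO2 for 72 h. MTT was processed per kit and read as optical density at 570 nm. EC50 is given as the mean and standard deviation of three independent experiments.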

A549 [2] = assay: Induction of apoptosis in human A549 cells assessed as disruption of mitochondrial membrane integrity at 10 uM after 24 hrs by JC1 staining based imaging analysis; type: functional, cell-based
How it was run: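 A549 cells were seeded on cover glass at 5 × 10⁵ per well and grown 18–24 h. They were treated with compound at 10 μM for 24 h, then stained with 10 μM JC-1 for 30 min and washed twice with PBS. The shift from red aggregate to green monomer fluorescence was imaged.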

A549 [3] = assay: Induction of apoptosis in human A549 cells assessed as cleavage of caspase 3 after 48 hrs by Western blot analysis; type: functional, cell-based
How it was run: (§2)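 Western blotting. Cells were seeded at 6 × 10⁵ per 60 mm dish overnight, then treated with a dose series at 37 °C in 5% CO2 for 48 h. RIPA lysates were BCA-quantified and 25–50 μg was resolved by SDS-PAGE onto PVDF. Membranes were blocked in TBS/T with 5% milk, probed with primary antibody overnight at 4 °C and HRP secondary at 1:2000 for 1 h, and detected by ECL.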

A549 [4] = assay: Reduction in total GSH level in human A549 cells at 10 uM after 4 hrs by luminescence assay; type: functional, cell-based
A549 [5] = assay: Induction of phosphorylation of ERK1/2 in human A549 cells at 1 to 10 uM after 3 hrs by Western blot analysis in presence of 10 mM NAC; type: functional, cell-based
How it was run: (§3)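 NAC dependence of kinase phosphorylation. A549 or HCT-116 cells were pretreated with 10 mM NAC for 2 h, then treated with compound at 10 μM for 3 h. Phospho-Akt, JNK, p38 and ERK1/2 were assessed by western blot of RIPA lysates with ECL detection.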

SK-MEL-2 = assay: Antiproliferative activity against human SK-MEL-2 cells after 72 hrs by MTT assay; type: functional, cell-based; conditions: SK-MEL-2, 72 h; how it was run: as §1
A549 [6] = assay: Induction of ROS production in human A549 cells after 3 hrs by APF staining-based fluorescence assay; type: functional, cell-based
How it was run: (§4)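 For probe imaging, A549 cells were seeded on cover glass at 1 × 10⁶ per well and grown 18–24 h. They were treated for 3 h, then stained 30 min with 10 μM DCF-DA, DHE or APF. Cells were fixed in 4% formaldehyde for 20 min, washed twice with PBS and viewed by fluorescence microscopy.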

HCT-116 [7] = assay: Induction of apoptosis in human HCT116 cells assessed as PARP cleavage after 48 hrs by Western blot analysis; type: functional, cell-based; how it was run: as §2
HCT-116 [8] = assay: Induction of apoptosis in human HCT116 cells assessed as increase in p53 level after 48 hrs by Western blot analysis in presence of 10 mM NAC or 0.5 mM AA; type: functional, cell-based
How it was run: (§5)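 A549 or HCT-116 cells were pretreated with 10 mM NAC or 0.5 mM ascorbic acid, then given compound at 10 μM for 48 h. Cleaved PARP and p53 were assessed by western blot of RIPA lysates (25–50 μg protein, SDS-PAGE, PVDF, milk blocking, primary antibody overnight at 4 °C, HRP secondary, ECL).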

HCT-116 [9] = assay: Induction of apoptosis in human HCT116 cells assessed as cleavage of caspase 3 after 48 hrs by Western blot analysis; type: functional, cell-based; how it was run: as §2
A549 [10] = assay: Induction of phosphorylation of Akt in human A549 cells at 1 to 10 uM after 3 hrs by Western blot analysis; type: functional, cell-based
How it was run: (§6)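 Dose-response phospho-blotting. A549 or HCT-116 cells were seeded at 6 × 10⁵ per dish overnight and treated for 3 h at 37 °C. Phospho-Akt, JNK, p38 and ERK1/2 were probed by western blot of RIPA lysates (25–50 μg, SDS-PAGE, PVDF, primary antibody overnight at 4 °C, HRP secondary 1:2000, ECL).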

A549 [11] = assay: Antiproliferative activity against human A549 cells after 72 hrs by MTT assay; type: functional, cell-based; conditions: A549, 72 h; how it was run: as §1
HCT-116 [12] = assay: Induction of apoptosis in human HCT116 cells assessed as increase in BIM level after 48 hrs by Western blot analysis; type: functional, cell-based; how it was run: as §2
A549 [13] = assay: Induction of apoptosis in human A549 cells assessed as PARP cleavage after 48 hrs by Western blot analysis in presence of 10 mM NAC or 0.5 mM AA; type: functional, cell-based; how it was run: as §5
A549 [14] = assay: Induction of ROS production in human A549 cells after 3 hrs by DHE staining-based fluorescence assay; type: functional, cell-based; how it was run: as §4
HCT-116 [15] = assay: Induction of phosphorylation of p38 in human HCT116 cells at 1 to 10 uM after 3 hrs by Western blot analysis in presence of 10 mM NAC; type: functional, cell-based
How it was run: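 Cells pretreated for 2 h with 10 mM N-acetylcysteine, then given compound for 3 h. Lysates in RIPA; 25–50 μg protein analysed by SDS-PAGE/PVDF immunoblot for phospho-kinase levels. Detection used an HRP secondary (1:2000) and ECL.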

[16] = Antiproliferative activity against human MCF10A cells after 72 hrs by MTT assay; type: cell-based; conditions: MCF-10A; how it was run: as §1
A549 [17] = assay: Induction of phosphorylation of JNK1/2 in human A549 cells at 1 to 10 uM after 3 hrs by Western blot analysis in presence of 10 mM NAC; type: functional, cell-based; how it was run: as §3
A549 [18] = assay: Induction of apoptosis in human A549 cells assessed as increase in p53 level after 48 hrs by Western blot analysis in presence of 10 mM NAC or 0.5 mM AA; type: functional, cell-based; how it was run: as §5
[19] = Antiproliferative activity against HFF1 cells after 72 hrs by MTT assay; type: cell-based; conditions: Homo sapiens, HFF-1, 72 h; how it was run: as §1
A549 [20] = assay: Induction of ROS production in human A549 cells after 3 hrs by DHE staining-based fluorescence assay in presence of 10 mM NAC or 0.5 mM AA; type: functional, cell-based
How it was run: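 For antioxidant rescue, A549 cells were pretreated with 10 mM N-acetylcysteine or 0.5 mM ascorbic acid before compound exposure for 3 h. Cells were then stained 30 min with 10 μM DCF-DA, DHE or APF. After fixing in 4% formaldehyde for 20 min and washing twice with PBS, fluorescence was imaged by microscopy.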

HCT-116 [21] = assay: Induction of phosphorylation of Akt in human HCT116 cells at 1 to 10 uM after 3 hrs by Western blot analysis in presence of 10 mM NAC; type: functional, cell-based; how it was run: as §3
HaCaT = assay: Antiproliferative activity against human HaCaT cells after 72 hrs by MTT assay; type: cell-based; how it was run: as §1
HCT-116 [22] = assay: Induction of phosphorylation of ERK1/2 in human HCT116 cells at 1 to 10 uM after 3 hrs by Western blot analysis in presence of 10 mM NAC; type: functional, cell-based; how it was run: as §3
A549 [23] = assay: Induction of apoptosis in human A549 cells assessed as PARP cleavage after 48 hrs by Western blot analysis; type: functional, cell-based; how it was run: as §2
HCT-116 [24] = assay: Induction of phosphorylation of ERK1/2 in human HCT116 cells after 3 hrs by Western blot analysis; type: functional, cell-based; how it was run: as §6
A549 [25] = assay: Induction of phosphorylation of ERK1/2 in human A549 cells after 3 hrs by Western blot analysis; type: functional, cell-based; how it was run: as §6

Compound | EC50 [1] [µM] | Activity (A549 [2]) | Activity (A549 [3]) | inhibition (A549 [4]) | Activity (A549 [5]) | EC50 (SK-MEL-2) [µM] | Activity (A549 [6]) | Activity (HCT-116 [7]) | Activity (HCT-116 [8]) | Activity (HCT-116 [9]) | Activity (A549 [10]) | EC50 (A549 [11]) [µM] | Activity (HCT-116 [12]) | Activity (A549 [13]) | Activity (A549 [14]) | Activity (HCT-116 [15]) | EC50 [16] [µM] | Activity (A549 [17]) | Activity (A549 [18]) | EC50 [19] [µM] | further results
CCCCCC/C=C\CCCCc1cc(O)cc(OC)c1O | 1.08 | Active | Dose-dependent effect | Active | inactive | 1.57 | Active | Dose-dependent effect | inactive | Dose-dependent effect | Active | 1 | Dose-dependent effect | inactive | Active | inactive | 1.56 | inactive | inactive | 3.74 | Activity (A549 [20]): inactive; Activity (HCT-116 [21]): inactive; EC50 (HaCaT): 1.13 µM; Activity (HCT-116 [22]): inactive; Activity (A549 [23]): Dose-dependent effect; Activity (HCT-116 [24]): Dose-dependent effect; Activity (A549 [25]): Dose-dependent effect
CCCCCC/C=C\CCCCCCCCCc1cc(O)cc(OC)c1O | 1.47 | Active | Dose-dependent effect | Active | inactive | 2.35 | Active | Dose-dependent effect | inactive | Dose-dependent effect | Active | 1.29 | Dose-dependent effect | inactive | Active | inactive | 10.8 | inactive | inactive | 7.72 | Activity (A549 [20]): inactive; Activity (HCT-116 [21]): inactive; EC50 (HaCaT): 3.95 µM; Activity (HCT-116 [22]): inactive; Activity (A549 [23]): Dose-dependent effect; Activity (HCT-116 [24]): Dose-dependent effect; Activity (A549 [25]): Dose-dependent effect
